This sample holds only a part of the variants without activity.
B1: tRNA (parent)
chain: GUUCCGUUGGCGUAAUGGUAACGCGUCUCCCUCCUAAGGAGAAGACUGCGGGUUCGAGUCCCGUACGGAACG

Variants of: B1
Experiment: yeast fitness relative to wild type (ratio to wild type); higher = fitter; tRNA-Arg(CCU), competitive growth, 37 C, YPD
Outline: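 Genotype frequency changes were the basis for Darwinian fitness relative to wild type. The frequencies came from 100-nucleotide paired-end sequencing of gene amplicons from the start population and each end population of pooled yeast strains with tRNA-Arg(CCU) gene variants at the native locus. Competition ran in YPD at 37°C for 24 hours in six replicates, genotypes needed ≥ 100 starting reads, and estimates < 0.5 were set to 0.5.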

Row | Variant | yeast fitness
1 | G6A C31U G63A | 0.582
2 | G6A C33U G56C C60U | ≤ 0.5
3 | G6A G12C C27A A37G C49U | ≤ 0.5
4 | G6A A69C | 0.866
5 | G6A C29A U32C A42U G67A | ≤ 0.5
6 | G6A A20G A21G C29G | ≤ 0.5
7 | G6A G39C | 0.821
8 | G6A A40U C55G G63C | ≤ 0.5
9 | G6A C49U | 0.959
10 | G6A A20U C27A A57U C62A | ≤ 0.5
11 | G6A C11A C24U | ≤ 0.5
12 | G6A U19C | 0.99
13 | G6A U19A | 0.973
14 | G6A A40G | 0.842
15 | G6A U19A G23A | 0.603
16 | G6A C24U A36C A43U A69U | ≤ 0.5
17 | G6A U16G A21G A40G A42U G67C | ≤ 0.5
18 | G6A C33U G50A G52C A65C | ≤ 0.5
19 | G6A A36C A37G G52A A70U | ≤ 0.5
20 | G6A C27G C31G G50A A70U | ≤ 0.5
21 | G6A C27A C30U G41C A43U C49A | 0.52
22 | G6A C11U C34G | 0.567
23 | G6A A21G C49U | 0.791
24 | G6A U8A G44C A57U | ≤ 0.5

Row | Variant | yeast fitness
25 | G6A U13A A14G A42U G48C G67C | ≤ 0.5
26 | G6A G17A C27U C31G C66G | ≤ 0.5
27 | G6A C31A G51C C55G A57U C66U | ≤ 0.5
28 | G6A U13A | 0.848
29 | G6A U13C | 0.937
30 | G6A G10A A43G U47G | 0.761
31 | G6A A57G | 0.929
32 | G6A A57U | 0.629
33 | G6A A57C | 0.627
34 | G6A C34A C46U A65C | ≤ 0.5
35 | G6A G17A U19G A69U | 0.595
36 | G6A G10A G39C A70C | ≤ 0.5
37 | G6A C55U G58A G67A | ≤ 0.5
38 | G6A C22G G25A U47A A70C | ≤ 0.5
39 | G6A G52A G68C | 0.609
40 | G6A G9C C31U | ≤ 0.5
41 | G6A A42G C61G C66A | ≤ 0.5
42 | G6A A43C C62A | 0.551
43 | G6A C11U C62A A65U C66U | ≤ 0.5
44 | G6A C11A A20G C62A | ≤ 0.5
45 | G6A C31G G50A | 0.61
46 | G6A G56A | 0.852
47 | G6A G56C | 0.672
48 | G6A C29G | 0.634

Row | Variant | yeast fitness
49 | G6A C29U | 0.748
50 | G6A G9A C24G U35A G48C | ≤ 0.5
51 | G6A A20C C66A | 0.549
52 | G6A G12A G23C C49G U53G A57G | ≤ 0.5
53 | G6A G67C | 0.963
54 | G6A G67U | 0.814
55 | G6A C33U | 0.649
56 | G6A C11A U32A C34G G58A | ≤ 0.5
57 | G6A U7G G25C U53A A69C | ≤ 0.5
58 | G6A G48C G63C | 0.667
59 | G6A A40U U53A C61A A65U A69U | 0.511
60 | G6A C11A U19A A69U | 0.577
61 | G6A G23C G68A | ≤ 0.5
62 | G6A G10C | 0.725
63 | G6A A20G C31G C46U G67A | ≤ 0.5
64 | G6A A57U G68U A70G | ≤ 0.5
65 | G6A G12C A36C | ≤ 0.5
66 | G6A C29U A42U A43U C55G | ≤ 0.5
67 | G6A A20C C46G | 0.696
68 | G6A C60A G67C | 0.536
69 | G6A G38A U47A C60G | ≤ 0.5
70 | G6A G12A C34U G41A | 0.556
71 | G6A A20G C49A | 0.616
72 | G6A U13G C27U C61G C66U | ≤ 0.5

Row | Variant | yeast fitness
73 | G6A C22A G23A C33U C34G G68C | ≤ 0.5
74 | G6A G48C C49U | 0.652
75 | G6A G44A | 0.737
76 | G6A G12A C27U C30G C55U A57C | ≤ 0.5
77 | G6A U13G C27U C61G | 0.667
78 | G6A C11U G68A | ≤ 0.5
79 | G6A A42C U53G G67C | ≤ 0.5
80 | G6A A21C U47A C61A A70C | ≤ 0.5
81 | G6A G10A C30U C60G | ≤ 0.5
82 | G6A C27G | 0.758
83 | G6A U7A C60G | ≤ 0.5
84 | G6A C22U C30G A36G | 0.621
85 | G6A G12A C27G G68C A70U | 0.549
86 | G6A G23A C24G G44A | ≤ 0.5
87 | G6A C27G C34G A65C | ≤ 0.5
88 | G6A C29G A65U | ≤ 0.5
89 | G6A C11U C27A | 0.719
90 | G6A C66U G67A | 0.661
91 | G6A C31G A70C | 0.553
92 | G6A G18C C30G C34A A37C A65U | 0.584
93 | G6A U16A A36C A37G G56C | ≤ 0.5
94 | G6A C33A G58A G63C | ≤ 0.5
95 | G6A C49U G58A | 0.654
96 | G6A C30U G51C | ≤ 0.5

Row | Variant | yeast fitness
97 | G6A C24G G39C C61U C66U | ≤ 0.5
98 | G6A U19C C30G A69C | ≤ 0.5
99 | G6A G39A U53A | ≤ 0.5
100 | G6A G17A C27U C33A A37C | ≤ 0.5
101 | G6A C46G U64A | 0.667
102 | G6A A42C A70G | ≤ 0.5
103 | G6A U8C G10A U19C G41A U47C | ≤ 0.5
104 | G6A G17A A69U | 0.551
105 | G6A C11A A40G | ≤ 0.5
106 | G6A A45U G48A C55A | ≤ 0.5
107 | G6A C24U C61G G68U | ≤ 0.5
108 | G6A G25C C34U C46A | ≤ 0.5
109 | G6A A20C A70U | 0.739
110 | G6A A37C A40G | ≤ 0.5
111 | G6A U26A | 0.95
112 | G6A C27G A36C A42C A57U U64A A70C | ≤ 0.5
113 | G6A G23C C29G A43U G50A A65C | ≤ 0.5
114 | G6A A37C | 0.824
115 | G6A U8C G18C A21C C33A | ≤ 0.5
116 | G6A A37U A40C | ≤ 0.5
117 | G6A C24U A37G C61G C66U A69U | ≤ 0.5
118 | G6A G68A | 0.896
119 | G6A G68U | 0.934
120 | G6A C34G A37G G67U | ≤ 0.5

Row | Variant | yeast fitness
121 | G6A U19A G44A | ≤ 0.5
122 | G6A C31G C34U C46U G56A | ≤ 0.5
123 | G6A A37U C62U | ≤ 0.5
124 | G6A C34A A40U | 0.556
125 | G6A U13A U19C A40U G67A | ≤ 0.5
126 | G6A C24A | 0.654
127 | G6A U13G C27U C30A G44C C46U | ≤ 0.5
128 | G6A A21C A42G | 0.692
129 | G6A G23C A37U A57G A65C | ≤ 0.5
130 | G6A G10C A20G C22U G38C C61G | ≤ 0.5
131 | G6A A20C C61G G68C | ≤ 0.5
132 | G6A U8A C22G U47A A70C | ≤ 0.5
133 | G6A U19G G52A | 0.606
134 | G6A C11G G17U G38A A43U U54A | ≤ 0.5
135 | G6A U8G U13A C30U G39C C55G | ≤ 0.5
136 | G6A C11A A14C U19C U32A A42C | 0.664
137 | G6A C34G U59A | 0.547
138 | G6A C11U G23A C46A C55A | ≤ 0.5
139 | G6A C33A A37C | ≤ 0.5
140 | G6A C34G A37U C49G | 0.532
141 | G6A C33G C34G C60A A69U | ≤ 0.5
142 | G6A C11U U13C A43G G67A | 0.58
143 | G6A C22U G23C C49G U53G A57G | ≤ 0.5
144 | G6A C33G C34G C61A G67U | ≤ 0.5

Row | Variant | yeast fitness
145 | G6A C30G G67C | ≤ 0.5
146 | G6A A20U C49U G50U | ≤ 0.5
147 | G6A A20G C24U | 0.612
148 | G6A C22U A40G A43U C46G C49G C62U | ≤ 0.5
149 | G6A C34U A40G G68A | ≤ 0.5
150 | G6A G41C | 0.863
151 | G6A U7G U26C G52A C55U | ≤ 0.5
152 | G6A G10C C30A U32C A69U | 0.586
153 | G6A G17A C24G C27G G67A | ≤ 0.5
154 | G6A C22U A42C U54A | ≤ 0.5
155 | G6A G52A G63A | ≤ 0.5
156 | G6A C11G A21C C22G C30G A45U | ≤ 0.5
157 | G6A G44A C46A G52A A65U | ≤ 0.5
158 | G6A A65C | 0.945
159 | G6A G23C G41C C49U | ≤ 0.5
160 | G6A C27U C29A G58C C66U | ≤ 0.5
161 | G6A C11U C33U U64C A70C | ≤ 0.5
162 | G6A G9C C27A C31A | ≤ 0.5
163 | G6A G51C A57G C61U A65C | ≤ 0.5
164 | G6A C11U C22G | 0.555
165 | G6A C22G C60A C62U | ≤ 0.5
166 | G6A G51A | 0.83
167 | G6A G51C | 0.595

From the RNAGym collection of RNA variant scans (doi:10.1126/science.aae0568)
